Experimental data of several laboratories.
Compare with care: the assays were run in different laboratories.
Cell line: MCF7
Observed: cell growth or viability

COc1c2c(cc3c1OCO3)[C@]13C=C[C@H](OC)C[C@@H]1[N@](C2)C[C@H]3OC(=O)c1ccoc1
IC50 (WST-1): > 10000 nM

C/C1=C/C(=O)O[C@@H]2C[C@@H](CC[C@H](C)/C=C\C=C\CC1)O[C@@](OC(=O)c1ccccc1)([C@@H]1CSC(=O)N1)C2
IC50 (MTT; 72 h): 520 nM

COc1cc2c3c(n(CCCN4CCOCC4)c(=O)c2cc1OC)-c1cc2c(cc1C3=O)OCO2
IC50 (72 h): 0.288 µg/mL

CO[C@]1([C@@H]2CSC(=O)N2CCCO)C[C@H]2C[C@@H](CC[C@H](C)/C=C\C=C\CC/C(C)=C\C(=O)O2)O1
IC50 (MTT; 72 h): 19200 nM

CC1c2c(c3ccccc3oc2=O)Oc2ncn(N)c(=N)c21 (centres unmarked)
IC50 (MTT; 72 h): > 75000 nM

CO[C@]1([C@@H]2CSC(=O)N2Cc2ccccc2)C[C@H]2C[C@@H](CC[C@H](C)/C=C\C=C\CC/C(C)=C\C(=O)O2)O1
IC50 (MTT; 72 h): 780 nM

C=C(C)C(=O)O[C@H]1CC2=C[C@@H](C/C(C)=C/[C@H]3OC(=O)C(=C)[C@H]13)OC2=O
IC50 (MTT; 24 h): 2300 nM

COc1c2c(cc3c1OCO3)[C@]13C=C[C@H](OC)C[C@@H]1[N@](C2)C[C@H]3OC(=O)c1ccc2ccccc2c1
IC50 (WST-1): > 10000 nM

COC1(C2CSC(=O)N2)CC2CC(CCC(C)C=CC=CCCC(C)=CC(=O)O2)O1 (centres unmarked)
IC50 (MTT; 72 h): 10200 nM

COc1c2ccoc2cc2oc(=O)ccc12
IC50 (WST-1; 48 h): 34500 nM

C[C@@H]1O[C@@H](O[C@H]2C[C@@H](O)[C@]3(CO)[C@H]4[C@H](O)C[C@]5(C)[C@@H](C6=CC(=O)OC6)CC[C@]5(O)[C@@H]4CC[C@]3(O)C2)[C@H](O)[C@H](O)[C@H]1O
IC50 (resazurin; 72 h): 53 nM

O=C(Oc1ccc(-n2cccc2)cc1)[c-]1cccc1.[Fe+2].c1cc[cH-]c1
IC50 (MTT; 72 h): 1400 nM

O=C1[O][Pt]2([NH][C@@H]3CCCC[C@H]3[NH]2)[O]C1=O
IC50 (MTT; 96 h): 2600 nM

C[C@]12C[C@@H](O)[C@H]3[C@@H](CC[C@]4(O)C[C@@H](O)C[C@@H](O)[C@]34CO)[C@@]1(O)CC[C@@H]2c1cn(Cc2ccccc2)nn1
IC50 (resazurin; 72 h): > 100000 nM

COc1ccc(/C=C\c2cc(OC)c(OC)c(OC)c2)cc1
IC50 (SRB; 48 h): 4.8 nM

C/C1=C/C(=O)O[C@@H]2C[C@@H](CC[C@H](C)/C=C\C=C\CC1)O[C@@](O)([C@@H]1CSC(=O)N1Cc1ccccc1)C2
IC50 (MTT; 72 h): 630 nM

N.N.[Cl][Pt][Cl]
IC50 (MTT; 48 h): 14200 nM

C/C1=C/C(=O)O[C@@H]2C[C@@H](CC[C@H](C)/C=C\C=C\CC1)O[C@@](O)([C@@H]1CSC(=O)N1CO)C2
IC50 (MTT; 72 h): 120 nM

O=C(Oc1ccc(I)cc1)[c-]1cccc1.[Fe+2].c1cc[cH-]c1
IC50 (MTT; 72 h): 256000 nM

O=C(O)CCCc1ccc(N(CCCl)CCCl)cc1
IC50 (CCK-8; 48 h): 38500 nM
